Screening results (PubChem)
Yeast life ext: compounds extending yeast replicative lifespan, primary screen, S. cerevisiae, OD615. S. cerevisiae growth with nicotinamide; deaD strain in restrictive glucose medium. inhibition of the nicotinamide effect, % at 10 µM. 130,000 compounds, 0.68% hits;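 active = inhibition above a set limit, placed 3 SD over the median of all compounds, cut at about 26% in these data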
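Test system: DeaD-strain S. cerevisiae / Buffer or medium: restrictive glucose medium / Also added: nicotinamide 1.5 mM / Doses: one concentration, 10 µM, DMSO 0.25% / Schedule: 48 h at 30 °C / Signal: OD615 measurement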
Arbovirus inh: antivirals against arbovirus infection, primary screen, cell-based, full library, 10K replicate subset; arbovirus infection cell-based antiviral screen; inhibition, % at 10 µM; 200,000 compounds, 0.37% hits; in the data active = inhibition above about 30%
BB579 growth dn: growth inhibitors of yeast BB579 in restrictive medium, primary screen, yeast lifespan-shortening project, S. cerevisiae | OD615, 48 h | inhibition, % at 10 µM | 140,000 compounds, 0.51% hits | AID 804, 2007;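 active = inhibition above a set limit, 3 SD over the mean compound inhibition, cut at about 44% in these data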
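Assay system – yeast BB579 (DeaD) · Dosing – single compound dose of 10 µM, 0.25% DMSO final · Detection – OD615 turbidity measurement · Buffer or medium – CSMM-D restrictive synthetic medium containing dextrose (glucose) · Benchmarks – positive control amphotericin B 10 µg/mL · Incubation – 48 h exposure, 30 °C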
Rad51 HR inh: human RAD51 strand exchange inhibitors, primary screen, biochemical, fluorescence. DNA repair protein RAD51 homolog 1 (Homo sapiens), Q06609. hRad51 DNA strand exchange, fluorescence dequenching. inhibition, % at 10 µM. 200,000 compounds, 0.085% hits;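 active = inhibition above 40% at the single screening dose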
Target sequence (Q06609 whole entry, looked up): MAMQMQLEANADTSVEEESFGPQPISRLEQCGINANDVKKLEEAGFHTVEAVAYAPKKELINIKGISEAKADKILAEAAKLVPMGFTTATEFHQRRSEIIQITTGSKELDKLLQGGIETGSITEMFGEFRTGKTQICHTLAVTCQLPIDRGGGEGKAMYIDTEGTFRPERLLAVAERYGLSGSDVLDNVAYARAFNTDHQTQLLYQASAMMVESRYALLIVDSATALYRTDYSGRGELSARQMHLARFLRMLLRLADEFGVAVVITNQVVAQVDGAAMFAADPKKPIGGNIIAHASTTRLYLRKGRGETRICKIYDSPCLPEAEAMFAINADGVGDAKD
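Assay system: Human Rad51 nucleoprotein filaments preassembled on unlabelled ssDNA | Reagent: Donor/quencher-labelled 47-bp dsDNA substrate | Doses: One concentration, 10 µM final | Times: 37 °C 15-min filament assembly, 30-min compound preincubation, 15-min exchange | Technique: Fluorescein emission 520 nm, excitation 485 nm | Benchmarks: Plate control and blank wells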
Efa HMGR inh: inhibitors of E. faecalis class II HMGR, primary screen, biochemical, Enterococcus faecalis; 190,000 compounds, 0.41% hits; inhibition, % at 10 µM; AID 1066, 2008; purified E. faecalis HMGR, NADPH absorbance 340 nm kinetic;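 active = inhibition above a set limit, the median over all tested compounds plus 3 SD, cut at about 9.5% in these data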;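 note: enzyme runs in reverse so mevalonate oxidation gives rising NADPH absorbance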
Measles CPE: compounds protecting cells from measles virus cytopathic effect, primary screen, measles RdRp inhibitor project, single point, MLSMR library, absorbance; 140,000 compounds, 1.5% hits; Measles virus-infected cells, CPE protection; protection (pct of control), % at 4 µM; in the data active = protection mostly above about 24%, no sharp cut-off; inactive = mostly below about 26%
Hits are given with their value; - = inactive; . = no result given; ! = not confirmed by another sample. The list is not random: actives were taken first. Their share in the collection is about 2.4%.

SMILES	Yeast life ext	Arbovirus inh	BB579 growth dn	Rad51 HR inh	Efa HMGR inh	Measles CPE
COc1cccc2c1OC1(C)CC2NC(=O)N1c1cccc(C(=O)N2CCN(c3ccccc3)CC2)c1 (configuration not stated)	.	-	.	-	-	.
CCOc1ccc(N/C=C\C(=O)c2ccc3c(c2)OCO3)cc1	.	-	-	-	-	42
Cc1ccc(Cl)cc1NC(=O)COC(=O)C12CC3CC(CC(C3)C1)C2	-	-	-	-	14.0!	-
O=c1oc2c(O)c(O)cc3c(=O)oc4c(O)c(O)cc1c4c23	-	-	-	.	24	-
N#CC1=C(N)OC2=C(C(=O)CCC2)C1c1ccccc1 (configuration not stated)	-	-	-	-	-	33.8
COC(=O)[C@H]1C[C@H]1[C@@H](NC(=O)c1ccc[nH]1)c1ccccc1	.	.	.	-	.	.
Cc1ccc(NC(=O)c2nc[nH]c2C(=O)Nc2ccc(C)cc2)cc1	-	-	-	-	-	59
Cc1ccc(-c2nc(NCC3CCCO3)sc2C)cc1 (configuration not stated)	.	-	.	-	12.1	.
O=C(OCn1ncc(Cl)c(Cl)c1=O)c1ccc(F)cc1	-	-	45	-	-	-
CCn1c2ccccc2c2nnc(SCC(=O)Nc3c(C)n(C)n(-c4ccccc4)c3=O)nc21	-	-	-	-	-	-
O=C1SC(SC(=Nc2ccccc2)Nc2ccccc2)C(=O)N1c1ccccc1 (configuration not stated)	33.7	-	-	.	-	-
CCOC(=O)N1CCN(C(=O)c2cn(C)c3ccc(S(=O)(=O)N4CCC(C)CC4)cc3c2=O)CC1	.	-	.	-	-	.
O=C(Nc1nc2ccccc2s1)c1ccc(OCC2CCCO2)cc1 (configuration not stated)	-	31	-	-	-	-
Cc1ccc(NC(=O)C2CC(=O)N(CCc3ccccc3)C2)c(C)c1 (configuration not stated)	.	-	.	-	-	.
COC(=O)/C(=N/Nc1ccccc1C)Sc1nnc(C(O)c2ccccc2)n1-c1ccccc1 (configuration not stated)	-	-	-	-	-	-
CCn1c(SCC(=O)Nc2nc(C)c(C(=O)OC)s2)nnc1C(C)C	-	-	-	-	-	-
CC(C(=O)NC(C)(C)C)N(Cc1cccs1)C(=O)CCN1CCc2ccccc21 (configuration not stated)	.	-	.	-	-	.
O=S(=O)(NCc1c(Cl)cccc1Oc1ccccc1)c1ccc(F)cc1	.	.	.	-	.	.
CCc1ccc(OCC(=O)Nc2ncn[nH]2)cc1	.	-	.	-	-	.
Cc1ccc2c3c([nH]c2c1C)-c1nonc1CC3	.	-	-	-	-	43
O=C(Cn1ncc(Cl)c(Cl)c1=O)c1ccc(Cl)cc1	.	-	-	.	-	-
O=C(NCC1(c2ccccc2)CCCC1)c1ccc(Br)o1	-	-	-	-	-	-
CCOc1nc(NCCO)nc(Nc2ccccc2F)n1	.	-	.	.	-	.
Cc1ccc(Cl)cc1-c1ccc(C=Nc2ccc(N3CCOCC3)cc2)o1	-	-	-	.	-	60.2
CCC(=O)N1CCc2cc(Br)cc(S(=O)(=O)N(C)c3ccc(OC)cc3OC)c21	.	-	.	-	-	.
SMILES	Yeast life ext	Arbovirus inh	BB579 growth dn	Rad51 HR inh	Efa HMGR inh	Measles CPE
CCOC(=O)CC(=O)Nc1ccc(Br)cc1C(=O)O	-	-	-	-	-	-
CCN(CC)CCNC(=O)c1cc2c(=O)n(C)c3ccccc3c2n1C	-	-	-	-	-	41
CN(C)C(=O)c1cc(C(=O)c2ccccc2Cl)c[nH]1	.	-	.	-	-	.
O=C(COC(=O)CNC(=O)c1ccc(Cl)cc1)Nc1ccc(Cl)cc1C(F)(F)F	-	-	-	-	-	.
COc1ccc(C(=O)CSc2nnc(CCc3ccccc3)n2-c2ccccc2)cc1	-	-	-	-	-	25
COc1ccc(-c2[nH]c3ccccc3c2SCCNC(=O)c2ccccc2)cc1	-	-	-	.	-	32
CCCCCC(=O)N/N=C(\C)c1ccccn1	-	-	-	-	-	-
COc1cccc(NC(=O)CN2CCSc3ccccc32)c1	.	-	.	.	-	.
COc1ccc(C(=O)NCC(C)(C)SCc2c(C)cc(C)cc2C)cc1	-	46.2	-	-	-	-
Cc1ccc(C(=O)/C=C/c2ccc(-c3ccc(C)cc3)o2)cc1	28	-	-	.	-	-
Nc1oc2ccccc2c(=O)c1C=O	-	-	-	-	-	-
O=C(O)CSc1ncnc2c1oc1ccccc12	-	-	-	-	-	27
O=C(CSCc1ccccc1)Nc1cccc(C(=O)Nc2ccccc2C(=O)O)c1	-	31	-	-	-	-
Clc1ccc(C2=CSC3=NCCN23)cc1Cl	-	-	-	-	-	54
CCCCNC(=O)c1c(O)c2cccc3c2n(c1=O)CCC3	-	-	-	-	-	-
CCCC(=O)Nc1ccccc1Sc1ncnc2scc(-c3ccccc3)c12	43.9	-	-	-	-	-
Nn1c(SCC(=O)Nc2ccc3c(c2)OCO3)nnc1C1CC1	-	-	-	-	-	-
c1ccc2[nH]c3cc4ncnc4cc3nc2c1	-	-	-	-	-	-
CCN(CCO)c1ncnc2c1sc1nc(CC(C)C)c3c(c12)CC(C)(C)OC3	-	-	-	-	9.7	-
N#Cc1ccc(OCC(=O)NC2=NCCS2)cc1	.	-	.	-	-	.
Cc1cc(C)cc(N2C(=O)C3CC=CCC3C2=O)c1 (configuration not stated)	-	-	-	-	-	43.8
Cc1ccc(O)c(-c2cc(-c3ccccc3F)[nH]n2)c1	-	-	-	-	-	-
Cc1c(NC(=O)CSc2nc3ccccc3n2C)c(=O)n(-c2ccccc2)n1C	-	-	-	-	-	-
Cc1nn(-c2ccc(F)cc2)c(C)c1CN1CCN(CCC(C)C)C(CCO)C1 (configuration not stated)	.	-	.	-	-	.
Cc1ccc2ccc(C(Nc3ccccn3)c3ccccc3)c(O)c2n1 (configuration not stated)	-	-	-	-	-	-
CC(C(=O)Nc1ccc(S(=O)(=O)N2CCOCC2)cc1)N1CCN(c2ccccn2)CC1 (configuration not stated)	.	-	.	-	13	.
CCCc1ccc(OCC(=O)Nc2cc(S(=O)(=O)CC)ccc2O)cc1	.	-	.	-	10	.
CC(C)Cc1nn2c(N)c(/C=C3\C=Nc4ccccc43)c(=O)nc2s1	.	37	.	-	-	.
CN1CCN(C(=O)c2ccccc2NC(=O)c2cccs2)CC1	-	-	-	-	-	45.4
